Measurements taken from the array DNA melting data of Ke et al. (doi:10.1101/2024.01.08.574731).

Assays:
[1] = melting temperature; fluorescence melt of hairpins on a sequencing array, two-state fit, raised by 9.35 °C to match UV melts; conditions: sodium 0.088 M
Method in brief: (§1)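 In 50 mM Na-HEPES pH 8.0 containing 25 mM NaCl, hairpins from the library on a sequenced MiSeq flow cell were imaged for Cy3 fluorescence at 2.5 °C steps up to 60 °C, with Cy3 and quencher oligos annealed. After normalisation to pre-quench Cy3 and to control constructs, two-state fits with bootstrapping gave melting temperature and folding enthalpy. Four replicates were combined by inverse-variance weighting, and fitted temperatures were shifted up by 9.35 °C to match UV melts.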

[2] = folding enthalpy; higher = less favourable; fluorescence melt of hairpins on a sequencing array, two-state fit; conditions: sodium 0.088 M
Method in brief: as §1

GGATCCGAAAGGAAGTCC ((((((....)))..)))
Tm [1]: 29.5 °C
folding enthalpy [2]: -10.1 kcal/mol

GGCACAACGAAAGTTGCC (((..(((....))))))
Tm [1]: 44.2 °C
folding enthalpy [2]: -16.4 kcal/mol

GGTGTCCGAAAGGAGACC (((.(((....))).)))
Tm [1]: 58.3 °C
folding enthalpy [2]: -42.9 kcal/mol

GTTGTCGGAAACGATAAC (((.(((....))).)))
Tm [1]: 47.8 °C
folding enthalpy [2]: -34.6 kcal/mol

GAGGTGGGAAACCACCCC (.(((((....))))).)
Tm [1]: 44.6 °C
folding enthalpy [2]: -10.7 kcal/mol

GATGCCCGAAAGGGATC (((.(((....))))))
Tm [1]: 45 °C
folding enthalpy [2]: -17.4 kcal/mol

GCATTGCGAAAGCGCTGC (((..((....))..)))
Tm [1]: 45.7 °C
folding enthalpy [2]: -18.8 kcal/mol

GTCATCCGAAAGGAGAC (((.(((....))))))
Tm [1]: 45.2 °C
folding enthalpy [2]: -20.1 kcal/mol

GTGGGGGGAAACCCTCGC (.(.(((....))).).)
Tm [1]: 40.8 °C
folding enthalpy [2]: -17.2 kcal/mol

GGGTACGAAAGTAAGCCC ((((((....)))..)))
Tm [1]: 40.7 °C
folding enthalpy [2]: -20.7 kcal/mol

GATCGTATCCACGATC ((((((....))))))
Tm [1]: 56.9 °C
folding enthalpy [2]: -35.3 kcal/mol

GATCTAATTGTAGATC ((((((....))))))
Tm [1]: 38.8 °C
folding enthalpy [2]: -33 kcal/mol

GTAAGACGAAAGTCTAC (((.(((....))))))
Tm [1]: 41.7 °C
folding enthalpy [2]: -14.6 kcal/mol

GTTCCGGGAAACTGGGAC ((.((.(....).)).))
Tm [1]: 41.4 °C
folding enthalpy [2]: -28.2 kcal/mol

GACGCAGGAAACTACGTC ((((.((....)).))))
Tm [1]: 43.5 °C
folding enthalpy [2]: -26.6 kcal/mol

GATCTAATATTAGATC ((((((....))))))
Tm [1]: 43.2 °C
folding enthalpy [2]: -40.3 kcal/mol

GGAACTCGAAAGAGCTCC (((.(((....))).)))
Tm [1]: 48.2 °C
folding enthalpy [2]: -33.9 kcal/mol

GCGTGGTCACGC ((((....))))
Tm [1]: 57.5 °C
folding enthalpy [2]: -26.3 kcal/mol

CGCGGACAGTCCGCG ((((((...))))))
Tm [1]: 65.6 °C
folding enthalpy [2]: -32.6 kcal/mol

GCGATATCTCGC ((((....))))
Tm [1]: 48.5 °C
folding enthalpy [2]: -20.5 kcal/mol

GAGTACGAAAGTAACTC ((((((....))).)))
Tm [1]: 45.4 °C
folding enthalpy [2]: -23.4 kcal/mol

GTCATTCGAAAGAACGAC (((.(((....))).)))
Tm [1]: 41.1 °C
folding enthalpy [2]: -31 kcal/mol

GCGGTCGGAAACGATCGC (((.(((....))).)))
Tm [1]: 67.3 °C
folding enthalpy [2]: -34.8 kcal/mol

GATCAAGGCATTGATC ((((((....))))))
Tm [1]: 50.5 °C
folding enthalpy [2]: -34.5 kcal/mol

GATCATCTCAATGATC ((((((....))))))
Tm [1]: 48.9 °C
folding enthalpy [2]: -41.6 kcal/mol

GTCTCCGAAAGGAAAGAC ((((((....)))..)))
Tm [1]: 42.4 °C
folding enthalpy [2]: -23.1 kcal/mol

GCAATCGAAAGATAATGC ((((((....)))..)))
Tm [1]: 27.8 °C
folding enthalpy [2]: -16.3 kcal/mol

GATCAACTCATTGATC ((((((....))))))
Tm [1]: 44.6 °C
folding enthalpy [2]: -33.8 kcal/mol

GCACTGCGAAAGCACTGC (((.(((....))).)))
Tm [1]: 44.4 °C
folding enthalpy [2]: -28.1 kcal/mol

GTAGCACCGAAAGGTTAC (((..(((....))))))
Tm [1]: 29.2 °C
folding enthalpy [2]: -8.52 kcal/mol

GCACAGCGAAAGCGATGC (((..((....))..)))
Tm [1]: 51.6 °C
folding enthalpy [2]: -15.8 kcal/mol

GCGGATCGAAAGATGCGC (((.(((....))).)))
Tm [1]: 66.3 °C
folding enthalpy [2]: -38.6 kcal/mol

GTCAACGAAAGTTACGAC ((((((....)))..)))
Tm [1]: 34.5 °C
folding enthalpy [2]: -16.4 kcal/mol

GTAGCCCGAAAGGGTAC (((.(((....))))))
Tm [1]: 48.6 °C
folding enthalpy [2]: -17.7 kcal/mol

GGTACACGAAAGTGCACC (((.(((....))).)))
Tm [1]: 52.3 °C
folding enthalpy [2]: -33.9 kcal/mol

GTCGAAGCGAAAGCTGAC (((..(((....))))))
Tm [1]: 46.5 °C
folding enthalpy [2]: -14.8 kcal/mol

GACTTAGGAAACTAAGTC (((((((....)))))))
Tm [1]: 53.8 °C
folding enthalpy [2]: -37.3 kcal/mol

GCGTGGCTACGC ((((....))))
Tm [1]: 58.5 °C
folding enthalpy [2]: -23.4 kcal/mol

GAGACGCGAAAGCGCCTC (((.(((....))).)))
Tm [1]: 58.7 °C
folding enthalpy [2]: -30.3 kcal/mol

GGCAAAACGAAAGTTGCC (((..(((....))))))
Tm [1]: 52.7 °C
folding enthalpy [2]: -38.6 kcal/mol

GCGCAGCGAAAGCTAGGC ((..(((....)))..))
Tm [1]: 39.7 °C
folding enthalpy [2]: -5.67 kcal/mol

GGCACCGGAAACGATGCC ((((.((....)).))))
Tm [1]: 52.9 °C
folding enthalpy [2]: -43.2 kcal/mol

GGTCCGTCGAAAGACACC (((..(((....))))))
Tm [1]: 27.5 °C
folding enthalpy [2]: -14.1 kcal/mol

GCACGCGAAAGCGGTTGC ((((((....)))..)))
Tm [1]: 49.5 °C
folding enthalpy [2]: -13.3 kcal/mol

GGAAGTGCGAAAGCATCC (((..(((....))))))
Tm [1]: 31.3 °C
folding enthalpy [2]: -10.6 kcal/mol

GATCCACCGTTGGATC ((((((....))))))
Tm [1]: 49.7 °C
folding enthalpy [2]: -36.5 kcal/mol

GCACTGCGAAAGCCGTGC ((((.((....)).))))
Tm [1]: 63.3 °C
folding enthalpy [2]: -37.2 kcal/mol

GTAGTGCGAAAGCATAC (((.(((....))))))
Tm [1]: 40.5 °C
folding enthalpy [2]: -12.6 kcal/mol

GCGAGCGATCGC ((((....))))
Tm [1]: 53.5 °C
folding enthalpy [2]: -25.3 kcal/mol

GAAGTCGGAAACGACTCC (.(((((....))))).)
Tm [1]: 41.3 °C
folding enthalpy [2]: -13.2 kcal/mol

GCTGCACCGAAAGGTAGC (((..(((....))))))
Tm [1]: 49.2 °C
folding enthalpy [2]: -13.4 kcal/mol

CGACGCGGAAACGCTTCG (((.(((....))).)))
Tm [1]: 50.5 °C
folding enthalpy [2]: -33.6 kcal/mol

GGGAAACGAAAGTTCCC (((.(((....))))))
Tm [1]: 53.4 °C
folding enthalpy [2]: -28 kcal/mol

GATCACACTGTGATC ((((((...))))))
Tm [1]: 55.6 °C
folding enthalpy [2]: -41.8 kcal/mol

GCCATAGCGAAAGCTGGC (((..(((....))))))
Tm [1]: 56.5 °C
folding enthalpy [2]: -25.5 kcal/mol

GCGCCGCGAAAGCTACGC (((..((....))..)))
Tm [1]: 53.5 °C
folding enthalpy [2]: -20.9 kcal/mol

GGAGTGCGAAAGCAGTCC (((.(((....))).)))
Tm [1]: 65.8 °C
folding enthalpy [2]: -30.1 kcal/mol

GATCACGGCGGTGATC ((((((....))))))
Tm [1]: 58.8 °C
folding enthalpy [2]: -45.6 kcal/mol

GCTTTCGAAAGAACAAGC ((((((....)))..)))
Tm [1]: 31.8 °C
folding enthalpy [2]: -24.3 kcal/mol

GATCACTGTCGTGATC ((((((....))))))
Tm [1]: 54.9 °C
folding enthalpy [2]: -37.3 kcal/mol

GTGCGGGGAAACCCACAC (((.(((....))).)))
Tm [1]: 51.6 °C
folding enthalpy [2]: -37.9 kcal/mol

GTAATCGAAAGATTATAC ((((((....)))..)))
Tm [1]: 33.4 °C
folding enthalpy [2]: -15.6 kcal/mol

GCTGGACGAAAGTCAGC (((.(((....))))))
Tm [1]: 56.1 °C
folding enthalpy [2]: -30.6 kcal/mol

GATCAATGGATTGATC ((((((....))))))
Tm [1]: 45.2 °C
folding enthalpy [2]: -28.3 kcal/mol

GTCAAGCGAAAGCTGAC (((.(((....))))))
Tm [1]: 58.6 °C
folding enthalpy [2]: -25.6 kcal/mol

GACCGGACGAAAGTCGTC (((..(((....))))))
Tm [1]: 37.1 °C
folding enthalpy [2]: -12.1 kcal/mol

GATCCTCTGGAGGATC ((((((....))))))
Tm [1]: 58.3 °C
folding enthalpy [2]: -39.5 kcal/mol

GCGTGGGGAAACCCATGC ((.((((....)))).))
Tm [1]: 57.9 °C
folding enthalpy [2]: -42.3 kcal/mol

GAGTACGGAAACGTGTTC ((..(((....)))..))
Tm [1]: 22.2 °C
folding enthalpy [2]: -10.5 kcal/mol

GCGCAGCGAAAGCGGGGC ((.(.((....)).).))
Tm [1]: 57.6 °C
folding enthalpy [2]: -14.3 kcal/mol

GAACGCGAAAGCGAGTTC ((((((....)))..)))
Tm [1]: 43.1 °C
folding enthalpy [2]: -14.8 kcal/mol

GATCGACCGTCGATC ((((((...))))))
Tm [1]: 49 °C
folding enthalpy [2]: -36 kcal/mol

GATCTGGGAGCAGATC ((((((....))))))
Tm [1]: 53.8 °C
folding enthalpy [2]: -35.4 kcal/mol

GTCGCACGAAAGTGAGAC (((.(((....))).)))
Tm [1]: 59.5 °C
folding enthalpy [2]: -30.6 kcal/mol

GCTTTCGAAAGAAGTAGC ((((((....)))..)))
Tm [1]: 34 °C
folding enthalpy [2]: -23 kcal/mol

GACGCCGAAAGGCAAGTC ((((((....)))..)))
Tm [1]: 48.9 °C
folding enthalpy [2]: -19.7 kcal/mol

GATCGGTATCCGATC ((((((...))))))
Tm [1]: 57.4 °C
folding enthalpy [2]: -40.8 kcal/mol

GATCTTGCACAAGATC ((((((....))))))
Tm [1]: 50.8 °C
folding enthalpy [2]: -33.4 kcal/mol

GCTTACGAAAGTACGAGC ((((((....)))..)))
Tm [1]: 32.1 °C
folding enthalpy [2]: -20.3 kcal/mol

GTATACCGAAAGGTGTAC (((.(((....))).)))
Tm [1]: 51.6 °C
folding enthalpy [2]: -27.6 kcal/mol

GATCTGGCCGCAGATC ((((((....))))))
Tm [1]: 52.3 °C
folding enthalpy [2]: -36 kcal/mol

GCCCGCGAAAGCGGAGGC ((((((....)))..)))
Tm [1]: 60 °C
folding enthalpy [2]: -13.7 kcal/mol

CCTAAGAAATTAGG (((((....)))))
Tm [1]: 28.1 °C
folding enthalpy [2]: -8.08 kcal/mol

CGACCGGAAACGGATCG ((((((....))).)))
Tm [1]: 48.5 °C
folding enthalpy [2]: -33.3 kcal/mol

GCAAAGCGAAAGCGATGC (((..((....))..)))
Tm [1]: 61.7 °C
folding enthalpy [2]: -24.4 kcal/mol

GTCGCCGAAAGGCAGAC ((((((....))).)))
Tm [1]: 61.7 °C
folding enthalpy [2]: -17.7 kcal/mol

GCAATGCGAAAGCAGGGC ((..(((....)))..))
Tm [1]: 60.9 °C
folding enthalpy [2]: -25.4 kcal/mol

GATCGATGCCTCGATC ((((((....))))))
Tm [1]: 52.5 °C
folding enthalpy [2]: -38.1 kcal/mol

GCGAAGCGAAAGCTTGGC ((.((((....)))).))
Tm [1]: 52 °C
folding enthalpy [2]: -18.1 kcal/mol

GCTAGGCGAAAGCCCGGC ((..(((....)))..))
Tm [1]: 45.6 °C
folding enthalpy [2]: -16.9 kcal/mol

GATCCTTCTTAGGATC ((((((....))))))
Tm [1]: 52.8 °C
folding enthalpy [2]: -41.8 kcal/mol

GAATCTGGAAACAGACTC ((.((((....)))).))
Tm [1]: 29.1 °C
folding enthalpy [2]: -17.7 kcal/mol

GCGTAGCGAAAGCGCCGC (((..((....))..)))
Tm [1]: 59.7 °C
folding enthalpy [2]: -15.9 kcal/mol
